From ChEMBL document CHEMBL4699398, “The synthesis and biological evaluation of sanguinarine derivatives as anti-non-small cell lung cancer agents” (RSC Med Chem, 2020)
Activity calls are given as the source filed them. The rule behind the calls is not given here.

Key:
NCI-H1975 [1] = test: Induction of apoptosis in human H1975 cells assessed as necrotic cells at 3 uM after 48 hrs by Annexin V-FITC/7-AAD staining based flow cytometric method (reference value: 0.85 %); format: functional
NCI-H1975 [2] = test: Induction of cell cycle arrest in human H1975 cells assessed as accumulation in S phase at 0.3 uM incubated for 24 hrs by […] propidium iodide staining based flow cytometry (reference value: 14.13 %); format: functional
NCI-H1975 [3] = test: Induction of apoptosis in human H1975 cells assessed as viable cells at 0.3 uM after 48 hrs by Annexin V-FITC/7-AAD staining based flow cytometric method (reference value: 88.02 %); format: functional; details: read-out: Activity
NCI-H1975 [4] = test: Induction of cell cycle arrest in human H1975 cells assessed as accumulation in G2/M phase at 0.3 uM incubated for 24 hrs by […] propidium iodide staining based flow cytometry (reference value: 21.00 %); format: functional
A549 [5] = test: Induction of apoptosis in human A549 cells assessed as necrotic cells at 3 uM after 48 hrs by Annexin V-FITC/7-AAD staining based flow cytometric method (reference value: 0.70 %); format: functional
NCI-H1975 [6] = test: Induction of cell cycle arrest in human H1975 cells assessed as accumulation in G0/G1 phase at 0.3 uM incubated for 24 hrs by […] propidium iodide staining based flow cytometry (reference value: 62.86 %); format: functional
NCI-H1975 [7] = test: Induction of apoptosis in human H1975 cells assessed as necrotic cells at 0.3 uM after 48 hrs by Annexin V-FITC/7-AAD staining based flow cytometric method (reference value: 0.85 %); format: functional
A549 [8] = test: Induction of apoptosis in human A549 cells assessed as late apoptotic cells at 1 uM after 48 hrs by Annexin V-FITC/7-AAD staining based flow cytometric method (reference value: 2.94 %); format: functional
A549 [9] = test: Induction of apoptosis in human A549 cells assessed as increase in phosphorylated Akt level at 0.1 to 3 uM incubated for 24 hrs by Western blot analysis; format: functional, cell-based; details: dose microM 0.1-3, time 24.0 hrs
Summary of the method: (§1)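 After treatment, cells harvested and lysed in RIPA buffer; equal protein loaded on 12% SDS-PAGE and transferred to PVDF; blocked in 5% milk 2 h at room temperature; primary antibodies (AKT, p-AKT, cleaved caspase-3, cleaved caspase-9, PARP; GAPDH loading control) overnight at 4 °C; HRP secondaries 2 h at room temperature; chemiluminescent detection.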

NCI-H1975 [10] = test: Induction of apoptosis in human H1975 cells assessed as late apoptotic cells at 0.3 uM after 48 hrs by Annexin V-FITC/7-AAD staining based flow cytometric method (reference value: 4.63 %); format: functional
A549 [11] = test: Induction of apoptosis in human A549 cells assessed as necrotic cells at 0.3 uM after 48 hrs by Annexin V-FITC/7-AAD staining based flow cytometric method (reference value: 0.70 %); format: functional
NCI-H1975 [12] = test: Induction of apoptosis in human H1975 cells assessed as viable cells at 1 uM after 48 hrs by Annexin V-FITC/7-AAD staining based flow cytometric method (reference value: 88.02 %); format: functional; details: read-out: Activity
A549 [13] = test: Induction of apoptosis in human A549 cells assessed as increase in cleaved caspase-3 level at 0.1 to 3 uM incubated for 24 hrs by Western blot analysis; format: functional, cell-based; details: dose microM 0.1-3, time 24.0 hrs; summary of the method: as §1
A549 [14] = test: Induction of apoptosis in human A549 cells assessed as necrotic cells at 1 uM after 48 hrs by Annexin V-FITC/7-AAD staining based flow cytometric method (reference value: 0.70 %); format: functional
A549 [15] = test: Induction of apoptosis in human A549 cells assessed as viable cells at 3 uM after 48 hrs by Annexin V-FITC/7-AAD staining based flow cytometric method (reference value: 93.10 %); format: functional; details: read-out: Activity
NCI-H1975 [16] = test: Induction of apoptosis in human H1975 cells assessed as early apoptotic cells at 3 uM after 48 hrs by Annexin V-FITC/7-AAD staining based flow cytometric method (reference value: 6.50 %); format: functional
NCI-H1975 [17] = test: Induction of apoptosis in human H1975 cells assessed as necrotic cells at 1 uM after 48 hrs by Annexin V-FITC/7-AAD staining based flow cytometric method (reference value: 0.85 %); format: functional
A549 [18] = test: Induction of apoptosis in human A549 cells assessed as late apoptotic cells at 0.3 uM after 48 hrs by Annexin V-FITC/7-AAD staining based flow cytometric method (reference value: 2.94 %); format: functional
A549 [19] = test: Induction of apoptosis in human A549 cells assessed as late apoptotic cells at 3 uM after 48 hrs by Annexin V-FITC/7-AAD staining based flow cytometric method (reference value: 2.94 %); format: functional
NCI-H1975 [20] = test: Induction of apoptosis in human H1975 cells assessed as viable cells at 3 uM after 48 hrs by Annexin V-FITC/7-AAD staining based flow cytometric method (reference value: 88.02 %); format: functional; details: read-out: Activity
NCI-H1975 [21] = test: Induction of apoptosis in human H1975 cells assessed as late apoptotic cells at 3 uM after 48 hrs by Annexin V-FITC/7-AAD staining based flow cytometric method (reference value: 4.63 %); format: functional
NCI-H1975 [22] = test: Induction of cell cycle arrest in human H1975 cells assessed as accumulation in G0/G1 phase at 1 uM incubated for 24 hrs by […] propidium iodide staining based flow cytometry (reference value: 62.86 %); format: functional
A549 [23] = test: Induction of apoptosis in human A549 cells assessed as early apoptotic cells at 1 uM after 48 hrs by Annexin V-FITC/7-AAD staining based flow cytometric method (reference value: 3.26 %); format: functional
NCI-H1975 [24] = test: Induction of apoptosis in human H1975 cells assessed as late apoptotic cells at 1 uM after 48 hrs by Annexin V-FITC/7-AAD staining based flow cytometric method (reference value: 4.63 %); format: functional
A549 [25] = test: Induction of cell cycle arrest in human A549 cells assessed as accumulation in G0/G1 phase at 3 uM incubated for 24 hrs by […] propidium iodide staining based flow cytometry (reference value: 63.11 %); format: functional
A549 [26] = test: Induction of cell cycle arrest in human A549 cells assessed as accumulation in S phase at 1 uM incubated for 24 hrs by […] propidium iodide staining based flow cytometry (reference value: 14.16 %); format: functional

`CN1c2c(ccc3cc4c(cc23)OCO4)-c2ccc3c(c2C1N1CCOCC1)OCO3` (stereo unspecified) showed an Activity (NCI-H1975 [1]) of 4.59%, an Activity (NCI-H1975 [2]) of 14.07% and a viability at 0.3 µM (NCI-H1975 [3]) of 82.5%. The Activity (NCI-H1975 [4]) was 23.51%, the Activity (A549 [5]) was 1.65% and the Activity (NCI-H1975 [6]) was 62.04%. For the same molecule, the Activity (NCI-H1975 [7]) was 0.98%, the Activity (A549 [8]) was 9.4% and the Activity (A549 [9]) was “Active”. It also gave an Activity (NCI-H1975 [10]) of 5.55%, an Activity (A549 [11]) of 8.73% and a viability at 1 µM (NCI-H1975 [12]) of 67.4%. The Activity (A549 [13]) was “Active”, the Activity (A549 [14]) was 4.23% and the viability at 3 µM (A549 [15]) was 0.71%. The Activity (NCI-H1975 [16]) was 3.11%, the Activity (NCI-H1975 [17]) was 2.8% and the Activity (A549 [18]) was 6.92%. For the same molecule, the Activity (A549 [19]) was 93.73%, the viability at 3 µM (NCI-H1975 [20]) was 1.8% and the Activity (NCI-H1975 [21]) was 90.5%. For the same molecule, the Activity (NCI-H1975 [22]) was 67.32%, the Activity (A549 [23]) was 8.03% and the Activity (NCI-H1975 [24]) was 19.17%. For the same molecule, the Activity (A549 [25]) was 71.21% and the Activity (A549 [26]) was 15.64%.
